# ChEMBL document CHEMBL3286347, “Evaluation of anti-inflammatory activity of prenylated substances isolated from Morus alba and Morus nigra” (J Nat Prod, 2014)
# Activity calls are given as the source filed them. The calls are words filed in the database; no cut-off is given here.
# Legend:
# THP-1 [1] = assay: Cytotoxicity against human THP1 cells after 24 hrs by WST1 assay; assay type: cell-based; conditions: THP-1, 24 h
# Outline: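 THP-1 monocyte suspension (5 × 10^5 cells/mL) exposed to compounds in DMSO, 30 down to 0.37 μM, DMSO 0.1% final; 24 h at 37 °C, 5% CO2; viability by WST-1 reagent; IC50 calculated from viability curves; triplicate, arithmetic mean ± SE.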
# [2] = target: Transcription factor p65 (Homo sapiens) (UniProt Q04206); assay: Inhibition of NFkappaB p65 nuclear translocation in LPS-induced human THP1 cells at 1 uM treated 1 hr before LPS challenge measured after 3 hrs using propidium iodide staining by fluorescence microscopic analysis; assay type: cell-based; conditions: THP-1
# Outline: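 PMA-differentiated THP-1 macrophages in serum-free RPMI (5 × 10^5 cells/mL) pretreated 1 h at 1 μM, then LPS 1 μg/mL final for 3 h; acetone-fixed, BSA-blocked, rabbit anti-p65 overnight at 4 °C, FITC anti-rabbit IgG 1 h, nuclei counterstained with propidium iodide 0.5 μg/mL; p65/nuclear colocalization viewed by fluorescence microscopy; three independent experiments.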
# THP-1 [3] = assay: Antiinflammatory activity in human THP1 cells assessed as inhibition of TNFalpha secretion at 1 uM treated 1 hr before LPS challenge measured after 24 hrs by ELISA; assay type: functional, cell-based
# Outline: (§1)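 THP-1 monocytes (RPMI 1640, 10% FBS, 37 °C, 5% CO2) differentiated to macrophages with PMA; pretreated 1 h with test agent at 1 μM in DMSO (0.1% final); LPS (E. coli 0111:B4) 1 μg/mL added, medium collected after 24 h and stored at −80 °C; secreted cytokine quantified by ELISA; vehicle and non-LPS controls; three independent experiments, mean ± SE.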
# THP-1 [4] = assay: Antiinflammatory activity in human THP1 cells assessed as inhibition of IL-1beta secretion at 1 uM treated 1 hr before LPS challenge measured after 24 hrs by ELISA; assay type: functional, cell-based; outline: as §1
# A2780 = assay: Cytotoxicity against human A2780 cells; assay type: cell-based
# THP-1 [5] = assay: Ratio of prednisone to compound for antiinflammatory activity in human THP1 cells assessed as inhibition of TNFalpha secretion at 1 uM treated 1 hr before LPS challenge measured after 24 hrs by ELISA; assay type: functional
# Transcription factor p65 (Homo sapiens), sequence (Q04206 whole entry): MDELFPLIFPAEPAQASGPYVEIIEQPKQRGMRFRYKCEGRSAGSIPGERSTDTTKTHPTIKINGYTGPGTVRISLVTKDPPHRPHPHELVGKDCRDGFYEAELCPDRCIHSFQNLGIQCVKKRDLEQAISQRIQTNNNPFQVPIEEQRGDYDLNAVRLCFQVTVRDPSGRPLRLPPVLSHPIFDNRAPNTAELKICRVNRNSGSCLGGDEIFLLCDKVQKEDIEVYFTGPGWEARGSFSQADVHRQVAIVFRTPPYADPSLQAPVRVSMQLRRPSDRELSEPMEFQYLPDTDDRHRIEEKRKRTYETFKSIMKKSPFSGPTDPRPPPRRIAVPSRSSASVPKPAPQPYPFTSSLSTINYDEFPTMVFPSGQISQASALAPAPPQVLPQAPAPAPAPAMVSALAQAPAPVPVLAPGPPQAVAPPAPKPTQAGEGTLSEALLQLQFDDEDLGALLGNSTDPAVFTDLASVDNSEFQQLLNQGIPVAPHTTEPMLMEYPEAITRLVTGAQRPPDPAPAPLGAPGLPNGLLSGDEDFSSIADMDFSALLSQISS
SMILES,IC50 (THP-1 [1]) [µM],inhibition [2],inhibition (THP-1 [3]),inhibition (THP-1 [4]),IC50 (A2780) [µM],Ratio (THP-1 [5])
CC(C)=CCc1c(O)ccc(C(=O)[C@@H]2[C@@H](c3ccc(O)cc3O)CC(C)=C[C@H]2c2c(O)cc3c(c2O)C(=O)[C@@H]2Oc4cc(O)ccc4[C@]2(CC=C(C)C)O3)c1O,4,–,–,–,–,–
CC1(C)C=Cc2c(O)ccc([C@@H]3CC(=O)c4c(O)cc(O)cc4O3)c2O1,> 10,Active,Active,Active,–,–
CC(C)=CCc1c(O)ccc([C@@]23Oc4cc(O)ccc4[C@@H]4CC(C)=C[C@@H](c5c(O)cc(-c6cc7ccc(O)cc7o6)cc5O2)[C@H]43)c1O,–,–,–,–,1.2,–
C[C@@]12C=C(c3c(O)cc(-c4cc5ccc(O)cc5o4)cc3O)C[C@@H](C1)c1ccc(O)cc1O2 [MULBERROFURAN H],3.2,Active,–,inactive,–,–
CC(C)=CCc1c(-c2ccc(O)cc2O)oc2c(CC=C(C)C)c(O)cc(O)c2c1=O [KUWANON C],1.7,–,Active,Active,–,–
CC(C)=CCc1c(-c2ccc(O)cc2O)oc2cc3c(c(O)c2c1=O)C=CC(C)(C)O3 [CUDRAFLAVONE B],> 10,Active,Active,inactive,–,–
CC(C)=CCC/C(C)=C/Cc1cc(C2CC(=O)c3c(O)cc(O)cc3O2)c(O)cc1O (centres undefined) [KUWANON E],4,–,Active,Active,–,–
COc1c(O)cc2oc(-c3cc(O)cc(O)c3)cc2c1C/C=C(\C)CCC=C(C)C [MULBERROFURAN Y],4.8,–,–,Active,–,–
CC(C)(O)CCc1c(-c2ccc(O)cc2O)oc2c3c(cc(O)c2c1=O)OC(C)(C)C=C3 [MORUSINOL],4.3,Active,Active,Active,–,2
CC(C)=CCc1c(O)cc(-c2cc3ccc(O)cc3o2)cc1O [MORACIN C],3.2,–,–,inactive,–,–
CC1=C[C@@H]2c3c(O)cc(C=O)cc3OC3(c4ccc(O)c5c4OC(C)(C)C=C5)Oc4cc(O)ccc4[C@@H](C1)[C@H]23 (some centres undefined),4.7,–,–,–,–,–
